From ChEMBL document CHEMBL4411315, “Discovery of Novel Dual Histone Deacetylase and Mammalian Target of Rapamycin Target Inhibitors as a Promising Strategy for Cancer Therapy” (J Med Chem, 2019) come the findings set out here.

The subject of one assay is MCF7. Nature of the assay: Antiproliferative activity against human MCF7 cells after 72 hrs by MTT assay. Type of assay: functional, cell-based. The following applies: MCF7, 72 h.
A further assay concerns HCT-116. Nature of the assay: Antiproliferative activity against human HCT116 cells after 72 hrs by MTT assay. The format is functional, cell-based. The conditions noted are these: HCT-116, 72 h.
Assay [1] deals with Serine/threonine-protein kinase mTOR (Homo sapiens, UniProt P42345). Kind of assay: Inhibition of recombinant N-terminal FLAG-tagged human mTOR (1362 to end residues) at 500 nM using ULight-4E-BP1 (Thr37/46) peptide as substrate after 1 hr by fluorescence assay relative to control.
Another assay concerns MM1.S. Nature of the assay: Antiproliferative activity against human MM1S cells after 72 hrs by MTT assay. The format is functional, cell-based.
Another assay relates to Raji. Nature of the assay: Antiproliferative activity against human Raji cells after 72 hrs by MTT assay. Type of assay: functional, cell-based. In outline: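 Log-phase cells were plated at 10000-15000 per well and exposed to serial concentrations after 24 h for 72 h. Read-out was MTT for 1-3 h, then 20% SDS overnight and absorbance at 570 nm. IC50 was calculated from growth versus untreated control, as mean ± SEM of at least three independent experiments.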
(In general: Formazan colour is commonly taken as a measure of viable cells.)

The target in assay [2] is PI3-kinase p110-alpha/p85-alpha (Homo sapiens) (UniProt P27986+P42336). Kind of assay: Inhibition of recombinant human full length N-terminal His-tagged/untagged p110alpha/p85alpha expressed in baculovirus expression system at 500 nM using PIP2 as substrate after 1 hr by Kinase-Glo reagent-based assay relative to control. (In general: Kinase-Glo measures the ATP left after a reaction by luminescence.)

For orientation: IC50 means the point on the concentration scale where inhibition reaches its midpoint. Lower therefore signals greater potency in that assay. What is called inhibition is the change of the read-out against control, counted positive when it falls. In the case of `Nc1ncc(-c2nc(N3CCOCC3)c3cnn(CCCCCCC(=O)NO)c3n2)cn1`, the IC50 turned out to be 221 nM in the assay on MCF7, 163 nM in the assay with HCT-116, 32.6 nM in the assay with MM1.S and 31.7 nM with Raji. In addition, the inhibition came to 40% in assay [1] and 1.2% in assay [2].
Regarding `O=C(CCCCCCn1ncc2c(N3CCOCC3)nc(-c3ccoc3)nc21)NO`, the IC50 in the assay on MCF7 was found to be 156 nM; in the assay with HCT-116, 34.9 nM; in the assay with MM1.S it was 15.6 nM; in the assay on Raji, 7.7 nM. For the same compound, the inhibition in assay [1] was 35%; in assay [2] it was 8.4%.
Turning to `CC(O)CNC(=O)Nc1ccc(-c2nc(N3CCOCC3)c3cnn(CCCCCCC(=O)NO)c3n2)cc1` (stereo unspecified), the values for the IC50 in the assay with HCT-116, in the assay on MM1.S and in the assay on Raji were 441 nM, 305 nM and 153 nM, respectively.
For `O=C(CCCCCCn1ncc2c(N3CCOCC3)nc(-c3ccc(NC(=O)Nc4ncc(Br)cn4)cc3)nc21)NO`, the IC50 was 144 nM in the assay on HCT-116, 64.3 nM in the assay with MM1.S and 60.8 nM in the assay with Raji.
For `Cc1cccnc1NC(=O)Nc1ccc(-c2nc(N3CCOCC3)c3cnn(CCCCCCC(=O)NO)c3n2)cc1`, in that order: 24.6 nM, 20.2 nM and 19 nM.
Consider `CCCNC(=O)Nc1ccc(-c2nc(N3CCOCC3)c3cnn(CCCCCCC(=O)NO)c3n2)cc1`, for which the IC50 stood at 104 nM in the assay on HCT-116, 83.4 nM with MM1.S and 42.5 nM in the assay with Raji.
`COc1ccc(-c2nc(N3CCOCC3)c3cnn(CCCCCCC(=O)NO)c3n2)cn1`: the IC50 in the assay with MCF7 is 372 nM; in the assay with HCT-116, 66.9 nM; with MM1.S, above 500 nM; with Raji, 44.9 nM. In addition, the figures for the inhibition in assay [1] and in assay [2] were 58% and 3.3%, respectively.
On to `Cc1ccc(NC(=O)Nc2ccc(-c3nc(N4CCOCC4)c4cnn(CCCCCCC(=O)NO)c4n3)cc2)cc1`, for which the IC50 is 26.1 nM with HCT-116, 24.7 nM in the assay with MM1.S and 22.1 nM in the assay with Raji.
On to `CS(=O)(=O)c1ccc(-c2nc(N3CCOCC3)c3cnn(CCCCCCC(=O)NO)c3n2)cc1`, for which the IC50 in the assay on MCF7 is above 500 nM; in the assay with HCT-116, 76.5 nM; with MM1.S it was 168 nM; in the assay on Raji, 111 nM. Besides, the inhibition in assay [1] was found to be 64%; in assay [2], 31%.
In the case of `O=C(CCCCCCn1ncc2c(N3CCOCC3)nc(-c3cccnc3)nc21)NO`, the IC50 was above 500 nM in the assay on MCF7, 296 nM in the assay on HCT-116, above 500 nM with MM1.S and above 500 nM with Raji. Further, the results for the inhibition in assay [1] and in assay [2] were 17% and -0.1%, respectively.
`Nc1ccc(-c2nc(N3CCOCC3)c3cnn(CCCCCCC(=O)NO)c3n2)cn1`: the IC50 with MCF7 is 163 nM; with HCT-116, 61.3 nM; in the assay with MM1.S, 8.4 nM; with Raji, 7.1 nM. The inhibition stood at 35% in assay [1] and 1.9% in assay [2].
Take `COc1ccc(-c2nc(N3CCOCC3)c3cnn(CCCCCCC(=O)NO)c3n2)cc1`: the IC50 was found to be 70.6 nM in the assay on MCF7, 38 nM with HCT-116, 354 nM in the assay with MM1.S and 29.3 nM in the assay with Raji. For the same compound, the inhibition in assay [1] was 38%; in assay [2] it was -1%.
As for `O=C(CCCCCCn1ncc2c(N3CCOCC3)nc(-c3ccc(NC(=O)NCCO)cc3)nc21)NO`, the values for the IC50 in the assay with HCT-116, with MM1.S and with Raji were 57.2 nM, 60.3 nM and 61.1 nM, respectively.
Turning to `COc1cccc(NC(=O)Nc2ccc(-c3nc(N4CCOCC4)c4cnn(CCCCCCC(=O)NO)c4n3)cc2)c1`, the IC50 in the assay with HCT-116 was above 500 nM; in the assay with MM1.S it was 464 nM; with Raji, 247 nM.
Turning to `CNC(=O)Nc1ccc(-c2nc(N3CCOCC3)c3cnn(CCCCCCC(=O)NO)c3n2)cc1`, the IC50 in the assay on HCT-116 was 51.6 nM; in the assay with MM1.S, 13.4 nM; in the assay with Raji, 3.5 nM.
